From ChEMBL document CHEMBL3124924, “Bifunctional ethyl 2-amino-4-methylthiazole-5-carboxylate derivatives: synthesis and in vitro biological evaluation as antimicrobial and anticancer agents” (2014)
Converted amounts (≈) assume the structure as drawn. The source made the active and inactive calls. No cut-off for these calls is given here.

Experiments:
[1] = test system: Candida albicans; assay: Antifungal activity against Candida albicans ATCC 10231 assessed as growth inhibition at 1 mg/mL after 48 hrs by agar-cup diffusion method; format: functional; conditions: ATCC 10231, 48 h, read-out: DIZ
Procedure, shortened: (§1)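 Agar-cup diffusion: 1 mL of 6 h broth culture seeded per 100 mL molten sterile agar at 45 °C and poured into plates. 8 mm cups cut, each filled with 0.1 mL of 1 mg/mL test solution. Incubated 37 °C for 24 h, 48 h for C. albicans. DMSO control per organism. Inhibition zone diameter in mm, mean of three measurements.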

[2] = test system: Pseudomonas aeruginosa; assay: Antibacterial activity against Pseudomonas aeruginosa ATCC 27853 assessed as growth inhibition at 1 mg/mL after 24 hrs by agar-cup diffusion method; format: functional; conditions: ATCC 27853, 24 h, read-out: DIZ; procedure, shortened: as §1
[3] = test system: Candida albicans; assay: Fungicidal activity against Candida albicans ATCC 10231 after 18 hrs; format: functional; conditions: ATCC 10231, 18 h
Procedure, shortened: (§2)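 Continuation of the broth-dilution MIC test. A loopful from each tube without visible growth spread on a quarter of a Mueller-Hinton agar plate and incubated 18 h. Lowest concentration giving no growth on subculture taken as the MBC.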

[4] = test system: Aspergillus niger; assay: Antifungal activity against Aspergillus niger assessed as growth inhibition at 1 mg/mL after 24 hrs by agar-cup diffusion method; format: functional, organism-based; procedure, shortened: as §1
[5] = test system: Staphylococcus aureus; assay: Antibacterial activity against Staphylococcus aureus ATCC 6538 assessed as growth inhibition at 1 mg/mL after 24 hrs by agar-cup diffusion method; format: functional; conditions: ATCC 6538, 24 h, read-out: DIZ; procedure, shortened: as §1
[6] = test system: Bacillus spizizenii; assay: Bactericidal activity against Bacillus subtilis ATCC 6633 after 18 hrs; format: functional; conditions: ATCC 6633, 18 h; procedure, shortened: as §2
[7] = test system: Bacillus spizizenii; assay: Antibacterial activity against Bacillus subtilis ATCC 6633 assessed as growth inhibition after 48 hrs by two-fold serial dilution assay; format: functional; conditions: ATCC 6633, 48 h
Procedure, shortened: (§3)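 Twofold serial broth dilution run on compounds giving inhibition zones of 13 mm or more. Organisms pre-grown in suitable broth at 37 °C, 24 h for bacteria and 48 h for fungi. Dilution series 200, 100, 50, 25, 12.5, 6.25. Each 5 mL tube inoculated with 0.1 mL and incubated 37 °C for 48 h. Tubes scored for presence or absence of growth.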

[8] = test system: Escherichia coli; assay: Antibacterial activity against Escherichia coli ATCC 25922 assessed as growth inhibition at 1 mg/mL after 24 hrs by agar-cup diffusion method; format: functional; conditions: ATCC 25922, 24 h, read-out: DIZ; procedure, shortened: as §1
[9] = test system: Candida albicans; assay: Antifungal activity against Candida albicans ATCC 10231 assessed as growth inhibition after 48 hrs by two-fold serial dilution assay; format: functional; conditions: ATCC 10231, 48 h; procedure, shortened: as §3
[10] = test system: Staphylococcus aureus; assay: Antibacterial activity against Staphylococcus aureus ATCC 6538 assessed as growth inhibition after 48 hrs by two-fold serial dilution assay; format: functional; conditions: ATCC 6538, 48 h; procedure, shortened: as §3
[11] = test system: Staphylococcus aureus; assay: Bactericidal activity against Staphylococcus aureus ATCC 6538 after 18 hrs; format: functional; conditions: ATCC 6538, 18 h; procedure, shortened: as §2
[12] = test system: Bacillus spizizenii; assay: Antibacterial activity against Bacillus subtilis ATCC 6633 assessed as growth inhibition at 1 mg/mL after 24 hrs by agar-cup diffusion method; format: functional; conditions: ATCC 6633, 24 h, read-out: DIZ; procedure, shortened: as §1
[13] = test system: Escherichia coli; assay: Antibacterial activity against Escherichia coli ATCC 25922 assessed as growth inhibition after 48 hrs by two-fold serial dilution assay; format: functional; conditions: ATCC 25922, 48 h; procedure, shortened: as §3
[14] = test system: Escherichia coli; assay: Bactericidal activity against Escherichia coli ATCC 25922 after 18 hrs; format: functional; conditions: ATCC 25922, 18 h; procedure, shortened: as §2
[15] = test system: Pseudomonas aeruginosa; assay: Antibacterial activity against Pseudomonas aeruginosa ATCC 27853 assessed as growth inhibition after 48 hrs by two-fold serial dilution assay; format: functional; conditions: ATCC 27853, 48 h; procedure, shortened: as §3
[16] = test system: Pseudomonas aeruginosa; assay: Bactericidal activity against Pseudomonas aeruginosa ATCC 27853 after 18 hrs; format: functional; conditions: ATCC 27853, 18 h; procedure, shortened: as §2

Compound	zone of inhibition at 1000 µg/mL [1]	zone of inhibition at 1000 µg/mL [2]	MFC [3]	growth inhibition (GI) [4]	zone of inhibition at 1000 µg/mL [5]	MBC [6]	MIC [7]	zone of inhibition at 1000 µg/mL [8]	MIC [9]	MIC [10]	MBC [11]	zone of inhibition at 1000 µg/mL [12]	MIC [13]	MBC [14]	MIC [15]	MBC [16]
CCOC(=O)c1sc(NC(=O)CN2CCOCC2)nc1C	> 13 mm	> 13 mm	100 µg/mL (≈ 319 µM)	inactive	> 13 mm	100 µg/mL (≈ 319 µM)	100 µg/mL (≈ 319 µM)	> 13 mm	100 µg/mL (≈ 319 µM)	50 µg/mL (≈ 160 µM)	50 µg/mL (≈ 160 µM)	> 13 mm				
CCOC(=O)c1sc(NC(=O)C(F)(F)F)nc1C	> 13 mm	> 13 mm	100 µg/mL (≈ 354 µM)	inactive	> 13 mm	100 µg/mL (≈ 354 µM)	100 µg/mL (≈ 354 µM)	> 13 mm	100 µg/mL (≈ 354 µM)	100 µg/mL (≈ 354 µM)	100 µg/mL (≈ 354 µM)	> 13 mm	100 µg/mL (≈ 354 µM)	100 µg/mL (≈ 354 µM)		
Cc1ccc(NC(=S)Nc2nc(C)c(C(=O)NN)s2)cc1	> 13 mm	> 13 mm	100 µg/mL (≈ 311 µM)	inactive	> 13 mm	50 µg/mL (≈ 156 µM)	50 µg/mL (≈ 156 µM)	> 13 mm	100 µg/mL (≈ 311 µM)	25 µg/mL (≈ 77.8 µM)	25 µg/mL (≈ 77.8 µM)	> 13 mm	100 µg/mL (≈ 311 µM)	100 µg/mL (≈ 311 µM)	50 µg/mL (≈ 156 µM)	100 µg/mL (≈ 311 µM)
